E-selectin induc: E-selectin induction on HUVECs; P16581; HUVEC E-selectin immunofluorescence imaging; normalized: neutral wells 0, TNF-alpha wells 100; activation, % at 7.58 µM; actives 0.37% (n = 260,000); AID 686992;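 active = mean E-selectin-positive cell signal at least 10% of the positive control, reached in at least 60% of replicates, without over 20% cell loss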
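Material: HUVEC primary endothelial cells; Amount: 3,000 cells per well; Dosing: single concentration; Medium: EGM-2 growth medium on 0.1% gelatin-coated wells; Read-out basis: percent E-selectin-positive cells; Signal: immunofluorescence imaging; Control set: TNF-alpha, DMSO.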
CFTR F508del cor: CFTR F508del correction in bronchial cells; AID 720511; actives 0.36% (n = 350,000); activity (quench increase), % at 7.58 µM; CFBE cells, YFP halide quenching; stimulated with forskolin plus potentiator P3; % fluorescence drop versus neutral controls;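 active = mean added fluorescence quench of at least 8% versus neutral control, with both replicates also reaching 8%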;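 also: cells transiently co-express mutant CFTR-F508del with the halide-sensitive YFP; corrector assay measuring rescue of mutant channel to the surface after 24 h compound exposure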
ERAP1 HTS inh: blocks human ERAP1 aminopeptidase activity; Q9NZ08; inhibition, % at 10.7 µM; actives 0.15% (n = 340,000); recombinant ERAP1, Leu-AMC fluorescence, 60 min; AID 652197;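 active = mean replicate inhibition of at least 30%, or all replicates individually reaching that 30% level; inactive = mean below 30% and not every replicate reaching it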
FGF22 binding: binders of recombinant human FGF22 by thermal shift. Q9HCT0. SYPRO orange fluorescence; percent of sucrose octasulfate shift, DMSO zero. activity (Tm shift, normalised), % at 9.99 µM. actives 1.5% (n = 340,000);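 active = mean Tm shift, scaled 0 neutral to 100 positive control, at about 1.3% or above, every replicate too, limit read from the data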
Target sequence (Q9HCT0 whole entry, looked up): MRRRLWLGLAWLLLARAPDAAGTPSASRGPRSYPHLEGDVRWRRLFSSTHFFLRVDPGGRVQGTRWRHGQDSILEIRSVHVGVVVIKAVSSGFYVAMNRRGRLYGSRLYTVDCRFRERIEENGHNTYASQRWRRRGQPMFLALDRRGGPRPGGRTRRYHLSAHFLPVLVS
DENV2 CPE rescue: inhibitors of DENV2 cytopathic effect | CPE inhibition, % at 9.99 µM | actives 1.7% (n = 350,000) | DENV2-infected cells, cytopathic effect rescue, plate reader; in the data active = CPE inhibition above about 20%, passing the limit was not always enough; tested in BHK-21 cells
A number is an active result; . = inactive; / = not tested or not shown; ! = repeats disagree. Sampled rows, rich in hits. Any-hit rate of the full collection: about 3.7%.

SMILES | E-selectin induc | CFTR F508del cor | ERAP1 HTS inh | FGF22 binding | DENV2 CPE rescue
COc1ccc(Cl)cc1C(=O)NNC(=O)CCNC(=O)c1ccccc1 | . | . | . | 44 | .
O=C(CCNC(=O)c1ccc(Br)cc1)NNC(=O)c1ccccc1 | . | . | . | 43 | .
C[C@@H]1CN([C@@H](C)CO)C(=O)Cc2cc(NC(=O)Cc3cn(C)c4ccccc34)ccc2O[C@H]1CN(C)Cc1ccc(-c2ccccc2)cc1 | . | . | . | . | .
COc1ccc(/C=N/NC(=O)c2c(C)nc3ccc(Br)cn23)cc1OC | / | 10 | / | . | .
COc1cc(NC(=O)N2CCc3nc(Nc4cc(Cl)cc(Cl)c4)ncc3C2)cc(OC)c1OC | . | . | . | . | 47
C[C@@H]1CN([C@H](C)CO)C(=O)c2cc(-c3cccnc3)cnc2O[C@H]1CN(C)C(=O)Cc1cccnc1 | . | . | . | . | .
C[C@H](CO)N1C[C@H](C)[C@H](CN(C)C(=O)C2CC2)OCc2cnnn2CCCC1=O | . | . | . | . | 113!
CC(C)(C)N1CC23C=CC(C[C@@H]2C1=O)O3 (stereo partly drawn) | . | . | . | . | .
C[C@H](CO)N1C[C@H](C)[C@@H](CN(C)Cc2ccc3c(c2)OCO3)OCCCC[C@H](C)Oc2ccc(N(C)C)cc2C1=O | . | . | / | / | 124
C[C@H](CO)N1C[C@H](C)[C@@H](CN(C)S(=O)(=O)c2cccs2)Oc2ccc(NC(=O)CCCCCC(=O)Nc3ccccc3N)cc2C1=O | / | . | . | . | 25
COc1ccc(NC(=O)N2CC(=O)N3[C@H](C2)[C@@H](c2ccc(Br)cc2)[C@@H]3CO)cc1 | . | . | . | / | .
C[C@H]1CCCCO[C@H](CN(C)C(=O)Nc2ccc(F)cc2)[C@@H](C)CN([C@@H](C)CO)C(=O)c2cc(NC(=O)Nc3cccc4ccccc34)ccc2O1 | . | . | . | . | .
C[C@@H]1CN([C@H](C)CO)C(=O)Cc2cc(NS(=O)(=O)c3ccc(Cl)cc3)ccc2O[C@H]1CN(C)C(=O)NC1CCCCC1 | . | . | . | . | 36.5
CC(OC(=O)/C=C/c1cccc(Cl)c1)C(=O)NC1CCCCC1C (stereo not drawn) | . | . | . | . | 91
Cc1noc(C)c1S(=O)(=O)N(C)C[C@H]1OCCCC[C@H](C)Oc2ccc(NC(=O)NC3CCCCC3)cc2C(=O)N([C@@H](C)CO)C[C@@H]1C | . | . | . | . | .
Cc1ccc2nc(NC(=O)CSc3ncnc4c3oc3ccccc34)sc2c1 | 82.3 | . | . | . | .
CC(C)(C)NC(=O)C(c1cccc2ccccc12)n1c(=O)c(-c2ccco2)nc2ccccc21 (stereo not drawn) | . | . | / | . | .
NS(=O)(=O)c1ccc(N=NN2CCCCC2)cc1 | / | . | . | 42.9 | .
COc1ccc(/C=N/NC(=O)c2ccc(COc3cccc4cccnc34)cc2)cc1OC | / | / | . | 43 | .
C[C@@H]1CCCCO[C@@H](CN(C)C)[C@@H](C)CN([C@H](C)CO)C(=O)c2cc(NC(=O)Nc3cccc4ccccc34)ccc2O1 | . | . | . | . | .
COc1ccc(CN(C)C[C@H]2Oc3ccc(NC(=O)Nc4ccc5c(c4)OCO5)cc3C(=O)N([C@@H](C)CO)C[C@@H]2C)cc1 | . | . | . | . | .
CCOC(=O)C1CCN(C(=O)Cc2ccccc2OC)CC1 | / | . | . | 56.5 | .
O=C(Cc1ccsc1)OCC(=O)c1ccccc1 | . | 13.5 | . | . | .
C[C@H]1CN([C@@H](C)CO)C(=O)c2cc(C#Cc3cccc(F)c3)cnc2O[C@@H]1CN(C)C(=O)C1CCOCC1 | . | . | / | / | /
CO[C@H]1CN(C)C(=O)c2ccc(NS(=O)(=O)c3ccc(-c4ccccc4)cc3)cc2OC[C@@H](C)NC[C@@H]1C | . | . | . | . | 29
COC(=O)C[C@@H]1CC[C@H]2[C@H](COc3ccc(NC(=O)c4ccc(C(F)(F)F)cc4)cc3C(=O)N2C)O1 | . | . | . | . | .
Cc1cccc(N2CCN(C(=O)c3ccc4[nH]c(C)c(C)c4c3)CC2)c1C | . | 10.7 | . | . | .
O=C(CSc1ncnc2ccccc12)Nc1cccc(S(=O)(=O)N2CCOCC2)c1 | / | . | . | . | .
COc1ccc(NC(=O)Nc2ccc3c(c2)CC(=O)N([C@@H](C)CO)C[C@H](C)[C@@H](CN(C)Cc2ccc(C(=O)O)cc2)O3)cc1 | . | . | . | . | .

Source: PubChem
